Data on 48 compounds can be found in ChEMBL document CHEMBL1789904, “Imaging of Plasmodium liver stages to drive next-generation antimalarial drug discovery” (Science, 2011).

In this test the test system is Plasmodium yoelii. The test can be described thus: NOVARTIS: Antimalarial liver stage activity measured as reduction in Plasmodium yoelii schizont area in HepG2-A16-CD81 cells by immuno-fluorescence, and median schizont size at 10uM compound concentration. The test is classed as functional, organism-based. The note with it: for IC50: Plasmodium yoelii, HepG2-A16-CD81. The procedure, abridged: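 Host and parasite nuclei stained with Hoechst 33342, parasites with αPyHSP70 antibody; 25 images per well by high-content imaging; median parasite (schizont) area measured by automated image analysis, ~50 schizonts per experiment, two or more independent experiments.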

Some results are limits rather than exact numbers.

Regarding `OC1=C2C(=Nc3ccccc3SC2c2ccccc2)c2ccccc21` (stereo unspecified), the Schizont size is 28.39 um and the IC50 (in general, the concentration that inhibits the measured activity by half) stood at 0.0937 µM.

`CC[n+]1c(C=C2C=CN(C)C=C2)ccc2cc(C)ccc21.[I-]` returned a Schizont size of 25.57 um and a 50% inhibitory concentration (IC50) of 0.17 µM.

In the case of `COc1ccc(C2CC(=O)C3=C(C2)NC(C)=C(C(=O)OC2CCCC2)C3c2ccc([N+](=O)[O-])cc2)cc1OC` (stereo unspecified), the Schizont size was 103.85 um and half-maximal inhibition (IC50) was put at 3.92 µM.

In turn, `CC1(C)N=C(N)N=C(N)N1c1ccc(I)cc1.Cl` returned a Schizont size of 33.82 um and an IC50 of 0.01 µM.

`Fc1ccc2nc(Nc3nc(-c4ccccn4)cs3)sc2c1` had a Schizont size of 22.86 um and an IC50 of 0.0438 µM.

Take `O=C(NC1CC1)c1ccc(CSCc2ccccc2Cl)o1`: the Schizont size stood at 26.09 um and the IC50 was determined as 0.14 µM.

Consider `CCOC(=O)c1c(NC(C)=O)sc2c1CCN(C(C)C)C2`, for which the Schizont size is reported as 93.21 um and 3.01 µM corresponded to half-maximal inhibition (IC50).

On to `Fc1ccc(Nc2nc(NCc3ccccc3)c3ccccc3n2)cc1`, for which the Schizont size came to 154.58 um and the IC50 amounted to 3.79 µM.

Compound `Fc1ccc(-c2cn3c([n+]2-c2ccccc2)SCC3)cc1.[Br-]` showed a Schizont size of 131.2 um and an IC50 of more than 4.3 µM.

Turning to `COc1cncc(-c2cncc(-c3ccc(C)cc3)n2)c1`, the IC50 was more than 10 µM.

`N#Cc1ccc(NC(=O)NC2CC3CCCC(C2)N3CCc2ccccc2)cc1` (stereo unspecified) came in with a Schizont size of 62 um and an IC50 of 0.497 µM.

The compound `COc1cccc(CNC(=O)C2CNCC2c2ccc(C(F)(F)F)cc2)c1` (stereo unspecified) registered an IC50 of 0.857 µM.

The compound `Cl.OCCNc1nc(Nc2ccccc2)nc2ccccc12` had a Schizont size of 62.1 um and an IC50 of 0.0479 µM.

In turn, `CC(=O)N(C1=C(N(C)C)C(=O)c2ccccc2C1=O)c1ccc(F)cc1` returned a Schizont size of 23.8 um and an IC50 of 0.0573 µM.

As to `COc1ccc2nc(C)cc(Nc3ccc(Oc4ccc5ccccc5c4Cl)c(Cl)c3)c2c1`, the Schizont size was determined as 31 um and the IC50 was determined as 0.114 µM.

Compound `Cc1cc(N)c2ccccc2[n+]1CCCCCCCCCC[n+]1c(C)cc(N)c2ccccc21.[Cl-].[Cl-]` [DEQUALINIUM CHLORIDE] had a Schizont size of 40.29 um and an IC50 of 0.566 µM.

For the compound `COc1ccccc1-n1c(C=Cc2cc(Br)ccc2O)nc2ccccc2c1=O`, it took 4.59 µM to reach half-maximal inhibition (IC50).

Take `C[C@@H]1CCC[C@@H](C[C@H]2Cc3cc(O)cc(O)c3C(=O)O2)O1`: the Schizont size came out at 41.96 um and the IC50 was 0.112 µM.

`O=C1c2ccccc2C2=Nc3ccccc3SC(c3cccc(F)c3)C12` (stereo unspecified) yielded a Schizont size of 30.06 um and a half-inhibitory concentration (IC50) of 0.163 µM.

`Clc1ncnc2ncn(Cc3ccccc3)c12`: the Schizont size is recorded as 220.34 um and the IC50 was more than 10 µM.

`CCC(=O)NC(c1ccccc1Cl)c1cc(Cl)c2cccnc2c1O` (stereo unspecified) showed a Schizont size of 55.11 um and an IC50 of 1.01 µM.

`Brc1ccc(Nc2nc(NCc3ccco3)c3ccccc3n2)cc1` showed a Schizont size of 35.17 um and an IC50 of 0.163 µM.

In turn, `COc1ccc(C2CC(=O)C3=C(C2)NC(C)=C(C(=O)OC(C)C)C3c2cccc(C)c2)cc1OC` (stereo unspecified) gave a Schizont size of 90.91 um and an IC50 of 1.84 µM.

With `Nc1ccc(-c2nc3cc(Oc4ccc(Oc5ccc6[nH]c(-c7ccc(N)cc7)nc6c5)cc4)ccc3[nH]2)cc1`, the Schizont size was found to be 116.48 um and inhibition was half-maximal at 0.319 µM (IC50).

As to `CCCCOc1ccc(C2C3CCCC=C3C(C#N)=C(N)C2(C#N)C#N)cc1` (stereo unspecified), the Schizont size is on record as 213.66 um and the IC50 is more than 10 µM.

For the compound `Nc1nonc1-n1nnc(C(=O)NN=Cc2ccc(F)c(Br)c2)c1-c1ccc([N+](=O)[O-])cc1`, the Schizont size amounted to 246.12 um and the IC50 was more than 10 µM.

In turn, `N#Cc1c2c(c(N3CCN(Cc4ccccc4)CC3)n3c1nc1ccccc13)CCC2` returned a Schizont size of 241.42 um and an IC50 of more than 10 µM.

`COc1ccc(C2Sc3ccccc3N=C3C2=C(O)c2ccccc23)cc1` (stereo unspecified) displayed a Schizont size of 39.14 um and an IC50 of 0.706 µM.

The compound `CC(C)(C)OC(=O)N1CCC(c2c(C(=O)Nc3cccc(C(F)(F)F)c3)cnn2-c2ccc(F)cc2F)CC1` returned an IC50 of 3.12 µM.

Regarding `N#Cc1c2c(c(N3CCN(c4ccccn4)CC3)n3c1nc1ccccc13)CCC2`, the Schizont size is 174.41 um and the IC50 is more than 10 µM.

In the case of `COc1cc(C(=O)Nc2ccc3nc4n(c(=O)c3c2)CCCCC4)cc(OC)c1OC`, the IC50 is more than 10 µM.

With `COc1ccc2c(C)nc(Nc3nc(C)cc(-c4ccccc4)n3)nc2c1`, the Schizont size was 170.24 um and it took 6.66 µM to reach half-maximal inhibition (IC50).

In turn, `CCC(C)(C)c1ccc(OCCCC[n+]2cccc(C)c2C)c(C(C)(C)CC)c1.[Br-]` came in with a Schizont size of 12.53 um and an IC50 of 0.0455 µM.

Turning to `CCN(CC)CCCN(Cc1cc2ccc(C)cc2[nH]c1=O)C(=S)Nc1cccc(Cl)c1`, the Schizont size is given as 58.76 um and half-maximal inhibition (IC50) was put at 0.448 µM.

As for `CC[n+]1c(/C=C/N(C)c2ccccc2)n(-c2ccccc2)c2ccc(-c3nc4ccccc4s3)cc21`, the Schizont size was determined as 20.14 um and the IC50 came to 0.014 µM.

`COc1ccc2[nH]c(=O)c(CN(C(=S)Nc3ccccc3OC)C3CCCC3)cc2c1`: the Schizont size is reported as 157.5 um and the IC50 is more than 9.74 µM.

Turning to `COc1ccc(C(NC(=O)c2cccnc2)c2cc(Cl)c3cccnc3c2O)cc1` (stereo unspecified), the Schizont size turned out to be 21.08 um and the IC50 stood at 0.542 µM.

On to `CCOC(=O)c1ccc2nc(-c3ccccc3)cc(O)c2c1`, for which the Schizont size was 20.67 um and the IC50 was determined as 0.02 µM.

In turn, `CCOc1ccc(N(C(=O)C2COc3ccccc3O2)C(C(=O)NC2CCCCC2)c2cn(C)nc2C)cc1` (stereo unspecified) gave a Schizont size of 191.42 um and an IC50 of more than 10 µM.

The compound `CCOc1ccc(CN(C(=O)COc2ccc(Cl)cc2)C(C)CCCN(CC)CC)cc1.O=C(O)C(F)(F)F` (stereo unspecified) yielded a Schizont size of 55.32 um and an IC50 of 0.0204 µM.

The compound `Oc1cccc2ccc(Nc3ccccn3)nc12` registered a Schizont size of 30.16 um and an IC50 of 0.142 µM.

Take `Cc1ccc(Nc2nc3c(N)nnc(N)c3nc2Nc2ccc(C)cc2)cc1`: the Schizont size is listed as 50.31 um and it took 0.488 µM to reach half-maximal inhibition (IC50).

As to `C=CC[n+]1c(C=C2C=CN(C)C=C2)sc2ccccc21.[I-]`, the Schizont size is reported as 26.72 um and the half-maximal inhibitory concentration (IC50) is 0.0132 µM.

With `OC1=C2C(=Nc3ccccc3SC2c2cccs2)c2ccccc21` (stereo unspecified), the Schizont size turned out to be 25.89 um and inhibition was half-maximal at 0.0904 µM (IC50).

Compound `Cl.OCCNc1nc(Nc2ccc(F)cc2)nc2ccccc12` displayed a Schizont size of 91.12 um and an IC50 of 0.136 µM.

`Cc1ncc(CCCCN(C)C)c2c1[nH]c1ccccc12` came in with a Schizont size of 132.56 um and an IC50 of 2.77 µM.

Take `Cc1ccc(CSCc2ccc(C(=O)NC3CC3)o2)cc1`: the Schizont size is reported as 25.36 um and the IC50 came to 0.0473 µM.

The compound `COc1cccc(C(=O)NC(c2ccccc2OC)c2cc(Cl)c3cccnc3c2O)c1` (stereo unspecified) registered a Schizont size of 20.25 um and an IC50 of 0.544 µM.
